Experimental data from different studies.
Read-out: cell growth or viability

O=C(Nc1ccccc1)Nc1ccc(Oc2nc3ccccc3n3cnnc23)cc1  viability (MDA-MB-231; MTT; 100 µM, 24 h): 41.6%
O=C(Nc1ccccc1/N=c1\cc(-c2ccc3c(c2)OCCO3)oc2cc(F)ccc12)N1CCOCC1  inhibition (MDA-MB-231; CCK-8; 1 µM): 8.63%
COc1cc(C(=O)c2nc(-c3cccc4cc[nH]c34)c[nH]2)cc(OC)c1OC  IC50 (A-375; MTS; 72 h): 0.0205 µM
CCCCC(=O)Nc1ccc(-c2ccc3ncn(CCC)c(=O)c3c2)cn1  IC50 (MRC5; CCK-8; 72 h): 0.48 µM
COc1cccc2c1C(=O)c1c(O)c3c(c(O)c1C2=O)C[C@@](O)(C(=O)CO)C[C@@H]3O[C@H]1C[C@H](N)[C@H](O)[C@H](C)O1  IC50 (MRC5; MTT; 75 h): 2.7 µM
O=C(NN=Cc1ccc([N+](=O)[O-])s1)C1CC(=O)N(c2ccc(F)cc2F)C1 (stereo not shown)  viability (A-375; MTT; 100 µM, 72 h): 4.41%
CN(C)c1cccc(Nc2nc(-c3ccncc3)nc3c2CNCC3)c1  IC50 (A-375; MTT): 88.8 µM
O=C(Nc1ccc(Oc2nc3ccccc3n3cnnc23)cc1)Nc1cccc(Cl)c1  viability (MDA-MB-231; MTT; 50 µM, 24 h): 41.2%
COc1cc(C(=O)c2nc(-c3ccsc3)c[nH]2)cc(OC)c1OC  IC50 (A-375; MTS; 72 h): 0.0432 µM
O=C(Nc1ccc(Cl)cc1)Nc1ccc(Oc2nc3ccccc3n3cnnc23)cc1  viability (MDA-MB-231; MTT; 50 µM, 24 h): 56.4%
O=C(Nc1ccccc1/N=c1\cc(-c2ccc3c(c2)OCO3)oc2ccccc12)N1CCNCC1  inhibition (MDA-MB-231; CCK-8; 1 µM): 2.22%
Cn1nnc2c(C(N)=O)ncn2c1=O  IC50 (human Astrocyte; MTT): 2080 µM
CNC(=O)c1cc(Oc2ccc(NC(=O)Nc3ccc(Cl)c(C(F)(F)F)c3)cc2)ccn1  viability (MDA-MB-231; MTT; 50 µM, 24 h): 16.7%
NCCCC(=O)Nc1ccccc1/N=c1\cc(-c2ccc3c(c2)OCO3)oc2ccccc12  inhibition (MDA-MB-231; CCK-8; 1 µM): 8.02%
Cc1nc(Nc2ncc(C(=O)Nc3c(C)cccc3Cl)s2)cc(N2CC[C@H](O)C2)n1  inhibition (SU-DHL-1; ATP luminescence; 10 µM, 72 h): 11%
NCC(=O)Nc1ccccc1/N=c1\cc(-c2ccc3c(c2)OCO3)oc2ccccc12  inhibition (MDA-MB-231; CCK-8; 1 µM): 12.4%
COc1cc(C(=O)c2nc(-c3ccc4cc[nH]c4c3)c[nH]2)cc(OC)c1OC  IC50 (A-375; MTS; 72 h): 0.0199 µM
Nc1nc2ccc(-c3c/c(=N\c4ccccc4NC(=O)CCN4CCOCC4)c4ccccc4o3)cc2o1  inhibition (MDA-MB-231; CCK-8; 1 µM): -0.02%
COc1cc(C(=O)c2nc(-c3ccnc4[nH]ccc34)c[nH]2)cc(OC)c1OC  IC50 (A-375; MTS; 72 h): 0.0285 µM
Nc1ccccc1/N=c1\cc(-c2ccc3c(c2)OCO3)oc2ccccc12  inhibition (MDA-MB-231; CCK-8; 1 µM): 2.58%
COc1cccc(NC(=O)Nc2ccc(Oc3nc4ccccc4n4cnnc34)cc2)c1  viability (MDA-MB-231; MTT; 100 µM, 24 h): 24.6%
COc1ccc2/c(=N/c3ccccc3NC(=O)[C@@H](N)C(C)(C)C)cc(-c3ccc4c(c3)OCCO4)oc2c1  inhibition (MDA-MB-231; CCK-8; 1 µM): 6.88%
COc1cccc2c1C(=O)c1c(O)c3c(c(O)c1C2=O)C[C@@](O)(C(=O)CO)C[C@@H]3O[C@H]1C[C@H](N)[C@H](O)[C@H](C)O1  IC50 (HS27; CCK-8; 72 h): 0.109 µM
NCCCCC(=O)Nc1ccccc1/N=c1\cc(-c2ccc3c(c2)OCO3)oc2ccccc12  inhibition (MDA-MB-231; CCK-8; 1 µM): -5.88%
COc1cc(C(=O)c2nc(-c3cccc4[nH]ccc34)c[nH]2)cc2c1OCO2  IC50 (A-375; MTS; 72 h): 0.0051 µM
